Laboratory results as given in ChEMBL document CHEMBL5696442, “Discovery of type II inhibitors of TGFβ-activated kinase 1 (TAK1) and mitogen-activated protein kinase kinase kinase kinase 2 (MAP4K2)” (J Med Chem, 2015).

Experiments:
[1] = biological target: Tyrosine-protein kinase Fer (Homo sapiens, UniProt P16591); assay: Inhibition of FER Lys1 labeling site in human Huh-7 cell lysate at 1 uM by KiNativ Profiling analysis relative to control; assay type: subcellular
[2] = biological target: T1, Kinase suppressor of Ras 2 (Homo sapiens) (UniProt Q6VAB6); assay: Inhibition of KSR2 ACT labeling site in human A-375 cells at 0.5 uM by KiNativ Profiling analysis relative to control; assay type: cell-based
T1 sequence (whole entry): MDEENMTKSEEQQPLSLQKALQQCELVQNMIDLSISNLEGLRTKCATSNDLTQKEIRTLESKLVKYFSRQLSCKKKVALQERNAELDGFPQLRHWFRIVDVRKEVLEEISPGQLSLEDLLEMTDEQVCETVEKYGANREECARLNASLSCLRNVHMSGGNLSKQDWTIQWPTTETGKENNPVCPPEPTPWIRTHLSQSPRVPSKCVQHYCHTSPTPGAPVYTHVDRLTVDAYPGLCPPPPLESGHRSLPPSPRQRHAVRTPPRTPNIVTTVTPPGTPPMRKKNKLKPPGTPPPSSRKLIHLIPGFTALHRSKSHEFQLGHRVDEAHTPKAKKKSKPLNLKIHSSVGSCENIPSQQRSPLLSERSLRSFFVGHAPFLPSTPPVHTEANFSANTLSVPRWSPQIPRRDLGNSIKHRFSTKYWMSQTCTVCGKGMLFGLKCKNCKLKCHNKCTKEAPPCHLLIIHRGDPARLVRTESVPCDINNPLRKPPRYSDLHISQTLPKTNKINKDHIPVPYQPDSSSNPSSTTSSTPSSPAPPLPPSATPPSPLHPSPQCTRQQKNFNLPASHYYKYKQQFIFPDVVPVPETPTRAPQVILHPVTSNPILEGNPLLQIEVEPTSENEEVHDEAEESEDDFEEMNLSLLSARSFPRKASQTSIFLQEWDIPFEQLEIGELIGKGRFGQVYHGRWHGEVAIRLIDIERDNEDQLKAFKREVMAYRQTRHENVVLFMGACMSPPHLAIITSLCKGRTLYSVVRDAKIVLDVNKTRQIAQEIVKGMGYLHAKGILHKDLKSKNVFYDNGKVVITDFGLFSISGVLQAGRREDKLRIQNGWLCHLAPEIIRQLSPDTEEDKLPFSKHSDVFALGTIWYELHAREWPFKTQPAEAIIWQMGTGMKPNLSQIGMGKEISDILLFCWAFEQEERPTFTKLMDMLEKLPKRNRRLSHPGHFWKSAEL

[3] = biological target: T2, Dual specificity mitogen-activated protein kinase kinase 5 (Homo sapiens) (UniProt Q13163); assay: Inhibition of MAP2K5 Lys2 labeling site in human A-375 cells at 0.5 uM by KiNativ Profiling analysis relative to control; assay type: cell-based
T2 sequence (whole entry): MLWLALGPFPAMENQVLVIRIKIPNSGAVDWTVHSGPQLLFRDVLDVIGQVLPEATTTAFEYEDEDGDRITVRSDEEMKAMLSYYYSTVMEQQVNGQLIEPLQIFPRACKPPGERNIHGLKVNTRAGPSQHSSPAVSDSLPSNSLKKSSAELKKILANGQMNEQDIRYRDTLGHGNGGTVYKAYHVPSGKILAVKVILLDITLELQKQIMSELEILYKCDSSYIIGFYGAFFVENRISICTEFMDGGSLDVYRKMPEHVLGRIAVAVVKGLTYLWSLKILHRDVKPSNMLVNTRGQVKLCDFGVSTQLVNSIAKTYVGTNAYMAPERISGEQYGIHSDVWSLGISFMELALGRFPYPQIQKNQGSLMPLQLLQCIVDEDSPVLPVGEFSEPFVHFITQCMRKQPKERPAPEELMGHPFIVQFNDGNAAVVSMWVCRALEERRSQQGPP

[4] = biological target: Cyclin-dependent kinase 18 (Homo sapiens) (UniProt Q07002); assay: Inhibition of PCTAIRE3 Lys1 labeling site harbouring SKLTENLVALKEIRLEHEEGAPCTAIR in human A-375 cells at 5 uM by KiNativ Profiling analysis relative to control; assay type: cell-based
Outline: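 Live A375 melanoma cells were treated with compound at 5 or 0.5 μM, then lysed. Lysates were labeled with a lysine-reactive ATP or ADP-biotin probe. Read-out was the compound's protection of kinase labeling sites from probe labeling (KiNativ).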

[5] = biological target: Mitogen-activated protein kinase 8 (Homo sapiens, UniProt P45983); assay: Inhibition of JNK1 (unknown origin) Lys2 labeling site by KiNativ Profiling analysis
[6] = biological target: Cyclin-dependent kinase 11B (Homo sapiens) (UniProt P21127); assay: Inhibition of PITSLRE Lys2 labeling site in human A-375 cells at 0.5 uM by KiNativ Profiling analysis relative to control; assay type: cell-based
[7] = biological target: Mitogen-activated protein kinase 10 (Homo sapiens, UniProt P53779); assay: Inhibition of JNK3 Lys2 labeling site in human A-375 cells at 5 uM by KiNativ Profiling analysis relative to control; assay type: cell-based
[8] = biological target: Serine/threonine-protein kinase WNK1 (Homo sapiens) (UniProt Q9H4A3); assay: Inhibition of Wnk1 Lys2 labeling site in human A-375 cells at 5 uM by KiNativ Profiling analysis relative to control; assay type: cell-based
Chain of Serine/threonine-protein kinase WNK1 (Homo sapiens) (Q9H4A3 whole entry, looked up): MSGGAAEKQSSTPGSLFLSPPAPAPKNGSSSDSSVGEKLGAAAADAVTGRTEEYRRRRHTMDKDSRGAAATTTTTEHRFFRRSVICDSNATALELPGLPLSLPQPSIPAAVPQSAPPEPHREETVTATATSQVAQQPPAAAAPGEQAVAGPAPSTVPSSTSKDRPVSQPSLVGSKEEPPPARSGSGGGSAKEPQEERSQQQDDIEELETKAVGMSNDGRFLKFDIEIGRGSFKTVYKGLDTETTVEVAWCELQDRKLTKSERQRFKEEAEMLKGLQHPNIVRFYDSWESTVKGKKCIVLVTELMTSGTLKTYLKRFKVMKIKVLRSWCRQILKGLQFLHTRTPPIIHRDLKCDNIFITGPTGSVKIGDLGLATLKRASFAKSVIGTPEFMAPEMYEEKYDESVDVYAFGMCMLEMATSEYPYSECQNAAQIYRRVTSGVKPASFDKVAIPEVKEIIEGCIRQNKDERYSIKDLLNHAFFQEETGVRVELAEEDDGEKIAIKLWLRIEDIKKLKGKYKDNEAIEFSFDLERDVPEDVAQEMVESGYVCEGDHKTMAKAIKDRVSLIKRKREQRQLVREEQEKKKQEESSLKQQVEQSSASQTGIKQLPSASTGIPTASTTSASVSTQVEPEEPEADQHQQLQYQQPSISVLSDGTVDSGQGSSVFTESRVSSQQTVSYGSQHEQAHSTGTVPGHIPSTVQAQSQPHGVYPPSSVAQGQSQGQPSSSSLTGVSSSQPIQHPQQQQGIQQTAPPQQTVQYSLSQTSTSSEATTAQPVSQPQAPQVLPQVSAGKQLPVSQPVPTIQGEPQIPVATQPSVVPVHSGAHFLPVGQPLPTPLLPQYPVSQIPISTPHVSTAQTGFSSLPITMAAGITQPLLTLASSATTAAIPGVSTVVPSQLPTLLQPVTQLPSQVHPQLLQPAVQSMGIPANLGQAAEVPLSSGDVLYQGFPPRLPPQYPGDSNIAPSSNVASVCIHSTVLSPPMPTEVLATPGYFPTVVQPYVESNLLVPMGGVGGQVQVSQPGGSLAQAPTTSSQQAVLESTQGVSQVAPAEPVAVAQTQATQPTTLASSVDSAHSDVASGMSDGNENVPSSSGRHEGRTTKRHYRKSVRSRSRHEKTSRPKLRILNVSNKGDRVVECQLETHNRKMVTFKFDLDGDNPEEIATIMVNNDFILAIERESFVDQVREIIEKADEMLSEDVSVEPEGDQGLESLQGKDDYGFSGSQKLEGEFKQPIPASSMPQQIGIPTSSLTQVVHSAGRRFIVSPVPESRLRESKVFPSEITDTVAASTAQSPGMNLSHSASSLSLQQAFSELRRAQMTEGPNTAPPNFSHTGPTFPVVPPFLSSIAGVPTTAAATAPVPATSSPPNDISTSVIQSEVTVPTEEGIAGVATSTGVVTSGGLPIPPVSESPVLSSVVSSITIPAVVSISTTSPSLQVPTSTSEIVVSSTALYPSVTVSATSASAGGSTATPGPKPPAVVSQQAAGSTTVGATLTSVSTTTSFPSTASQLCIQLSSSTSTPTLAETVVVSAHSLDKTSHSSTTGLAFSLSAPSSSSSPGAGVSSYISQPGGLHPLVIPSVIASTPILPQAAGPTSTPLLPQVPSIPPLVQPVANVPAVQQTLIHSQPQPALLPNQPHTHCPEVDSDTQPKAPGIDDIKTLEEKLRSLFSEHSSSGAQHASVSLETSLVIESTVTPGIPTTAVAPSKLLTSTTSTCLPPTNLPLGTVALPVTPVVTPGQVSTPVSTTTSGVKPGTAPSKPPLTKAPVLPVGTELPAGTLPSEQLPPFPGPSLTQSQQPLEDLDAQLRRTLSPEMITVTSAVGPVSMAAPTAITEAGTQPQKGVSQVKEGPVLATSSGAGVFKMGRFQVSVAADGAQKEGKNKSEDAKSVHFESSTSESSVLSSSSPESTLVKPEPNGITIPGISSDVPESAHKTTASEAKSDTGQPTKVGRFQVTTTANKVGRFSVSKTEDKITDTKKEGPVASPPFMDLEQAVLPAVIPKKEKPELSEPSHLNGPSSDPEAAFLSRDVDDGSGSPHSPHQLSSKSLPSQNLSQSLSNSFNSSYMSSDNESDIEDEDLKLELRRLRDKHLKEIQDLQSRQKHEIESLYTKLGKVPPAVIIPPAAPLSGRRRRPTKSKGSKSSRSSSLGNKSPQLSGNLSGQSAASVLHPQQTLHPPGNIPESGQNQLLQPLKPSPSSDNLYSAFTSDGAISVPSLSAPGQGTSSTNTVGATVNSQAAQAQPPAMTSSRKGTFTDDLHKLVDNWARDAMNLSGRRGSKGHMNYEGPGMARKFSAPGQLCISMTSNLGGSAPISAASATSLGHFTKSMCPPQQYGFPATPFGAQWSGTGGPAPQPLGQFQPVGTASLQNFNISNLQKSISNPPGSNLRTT

Chain of Mitogen-activated protein kinase 8 (P45983 whole entry): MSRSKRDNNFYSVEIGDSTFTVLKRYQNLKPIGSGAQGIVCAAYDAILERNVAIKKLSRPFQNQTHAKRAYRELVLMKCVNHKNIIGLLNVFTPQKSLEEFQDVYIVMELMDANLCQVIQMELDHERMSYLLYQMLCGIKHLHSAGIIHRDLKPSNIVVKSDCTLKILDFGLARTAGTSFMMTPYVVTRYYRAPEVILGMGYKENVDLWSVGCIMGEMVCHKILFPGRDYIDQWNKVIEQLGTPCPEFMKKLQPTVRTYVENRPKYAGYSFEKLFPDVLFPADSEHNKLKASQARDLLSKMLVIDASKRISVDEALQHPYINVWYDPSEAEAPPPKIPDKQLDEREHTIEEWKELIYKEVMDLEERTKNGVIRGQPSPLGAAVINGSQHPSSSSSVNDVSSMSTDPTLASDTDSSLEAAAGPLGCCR
Chain of Mitogen-activated protein kinase 10 (P53779 whole entry): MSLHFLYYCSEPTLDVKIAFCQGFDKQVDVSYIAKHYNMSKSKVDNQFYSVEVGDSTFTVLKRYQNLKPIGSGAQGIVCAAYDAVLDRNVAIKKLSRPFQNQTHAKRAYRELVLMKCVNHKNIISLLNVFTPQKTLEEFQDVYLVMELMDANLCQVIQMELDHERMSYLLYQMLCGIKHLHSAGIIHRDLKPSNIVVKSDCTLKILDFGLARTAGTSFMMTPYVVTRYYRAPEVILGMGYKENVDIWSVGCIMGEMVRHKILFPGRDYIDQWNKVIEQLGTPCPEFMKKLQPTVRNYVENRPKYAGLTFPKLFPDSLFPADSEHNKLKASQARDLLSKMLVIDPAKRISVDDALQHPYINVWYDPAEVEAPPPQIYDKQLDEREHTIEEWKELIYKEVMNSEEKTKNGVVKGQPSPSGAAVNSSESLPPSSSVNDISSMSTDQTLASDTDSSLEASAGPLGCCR
Chain of Tyrosine-protein kinase Fer (P16591 whole entry, looked up): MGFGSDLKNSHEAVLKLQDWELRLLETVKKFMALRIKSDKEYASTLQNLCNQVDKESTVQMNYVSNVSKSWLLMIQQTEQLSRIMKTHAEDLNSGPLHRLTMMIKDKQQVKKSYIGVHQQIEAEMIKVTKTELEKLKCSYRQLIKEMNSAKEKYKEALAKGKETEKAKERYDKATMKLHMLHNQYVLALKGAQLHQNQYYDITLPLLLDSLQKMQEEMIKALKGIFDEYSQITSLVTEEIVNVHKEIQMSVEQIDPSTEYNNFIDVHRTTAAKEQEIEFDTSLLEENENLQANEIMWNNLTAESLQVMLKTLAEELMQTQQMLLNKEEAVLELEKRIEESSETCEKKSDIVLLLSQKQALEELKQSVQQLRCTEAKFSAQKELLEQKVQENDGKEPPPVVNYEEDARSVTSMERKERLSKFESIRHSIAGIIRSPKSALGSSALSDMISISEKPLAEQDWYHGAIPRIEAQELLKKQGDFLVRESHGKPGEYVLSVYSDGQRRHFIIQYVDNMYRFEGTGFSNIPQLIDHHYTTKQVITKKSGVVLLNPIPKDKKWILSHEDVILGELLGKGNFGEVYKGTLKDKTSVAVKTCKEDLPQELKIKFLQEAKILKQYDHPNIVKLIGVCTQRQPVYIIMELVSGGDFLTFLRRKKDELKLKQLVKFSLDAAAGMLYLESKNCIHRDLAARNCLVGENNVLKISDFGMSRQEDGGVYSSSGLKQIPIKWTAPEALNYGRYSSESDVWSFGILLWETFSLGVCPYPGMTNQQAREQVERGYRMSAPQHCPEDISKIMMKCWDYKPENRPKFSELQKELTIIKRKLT
Chain of Cyclin-dependent kinase 11B (Homo sapiens) (P21127 whole entry): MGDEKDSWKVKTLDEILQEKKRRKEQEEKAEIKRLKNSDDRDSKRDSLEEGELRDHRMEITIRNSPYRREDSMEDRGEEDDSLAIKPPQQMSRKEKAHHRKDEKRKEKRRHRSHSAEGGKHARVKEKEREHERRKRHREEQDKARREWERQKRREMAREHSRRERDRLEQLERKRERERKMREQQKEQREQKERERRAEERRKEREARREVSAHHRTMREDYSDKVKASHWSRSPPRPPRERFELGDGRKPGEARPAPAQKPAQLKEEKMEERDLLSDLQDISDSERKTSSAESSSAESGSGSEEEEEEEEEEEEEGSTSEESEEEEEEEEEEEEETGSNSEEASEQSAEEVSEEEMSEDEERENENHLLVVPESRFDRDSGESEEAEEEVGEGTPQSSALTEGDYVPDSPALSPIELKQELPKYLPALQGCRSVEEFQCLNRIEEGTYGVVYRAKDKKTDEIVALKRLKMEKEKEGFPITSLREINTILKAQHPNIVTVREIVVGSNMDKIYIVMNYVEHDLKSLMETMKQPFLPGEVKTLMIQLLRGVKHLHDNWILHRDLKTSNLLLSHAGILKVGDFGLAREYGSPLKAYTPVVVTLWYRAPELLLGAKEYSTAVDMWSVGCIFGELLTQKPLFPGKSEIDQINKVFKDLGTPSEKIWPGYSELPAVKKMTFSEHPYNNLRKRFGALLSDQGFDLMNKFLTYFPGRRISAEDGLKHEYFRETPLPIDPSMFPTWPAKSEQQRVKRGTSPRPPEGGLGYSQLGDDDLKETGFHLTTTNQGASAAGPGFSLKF

Structure (SMILES)	inhibition [1] [%]	inhibition [2] [%]	inhibition [3] [%]	inhibition [4] [%]	IC50 [5] [µM]	inhibition [6] [%]	inhibition [7] [%]	inhibition [8] [%]
CNc1cc(Oc2cc(C(=O)Nc3cc(N4CCN(C)CC4)cc(C(F)(F)F)c3)ccc2C)ncn1	10.6	–	–	–	–	–	–	–
CCN1CCN(Cc2ccc(NC(=O)c3ccc(C)c(/C=C/c4cnc5[nH]ccc5c4OC)c3)cc2C(F)(F)F)CC1	–	16.8	26.1	21.3	> 10	-0.4	76.9	14.3
CNc1cc(Oc2cc(C(=O)Nc3cc(-n4cnc(C)c4)cc(C(F)(F)F)c3)ccc2C)ncn1	18.2	–	–	–	–	–	–	–
CCN1CCN(Cc2ccc(NC(=O)c3ccc(C)c(Oc4ccnc5[nH]ccc45)c3)cc2C(F)(F)F)CC1	–	8.5	16.2	56.6	> 10	-2.7	90.3	-5.5
